Bioassay records: PubChem BioAssay, The Scripps Research Institute Molecular Screening Center
This is a sample that favours compounds with a hit; in the whole collection about 2.3% have one here.
OXTR potentiator = potentiates the human oxytocin receptor response. P30559. activation, % at 3 µM. actives 0.061% (n = 320,000). CHO-OTR cells, Fluo-8 calcium fluorescence, potentiator mode; 0% = oxytocin EC15, 100% = EC100;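 active = activation above that plate's cutoff, the mean activation of tested compounds plus 3 SD, cut at about 6.6% in these data, passing the limit was not always enough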
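Dosing: Single dose, 3.0 µM nominal final compound concentration | Material: Human OTR in CHO cells | Technique: Kinetic Fluo-8 calcium fluorescence | Benchmarks: EC15 oxytocin alone as 0%, 75 nM oxytocin as 100% | Probe or stimulus: Oxytocin at about EC15, sub-maximal agonist stimulus | Incubation: Compound 6 min at room temperature before oxytocin, 100 s read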
TAAR1 ag = agonists of human TAAR1. Q96RJ0. CHO RD-HGA16 TAAR1, Fluo-8 calcium fluorescence; vehicle wells 0%, saturating PEA agonist 100%. activation, % at 3 µM. actives 0.99% (n = 360,000). AID 624467;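 active = activation above the mean activation of all test compounds in the run plus 3 SD, cut at about 38% in these data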
Target sequence (Q96RJ0 whole entry, looked up): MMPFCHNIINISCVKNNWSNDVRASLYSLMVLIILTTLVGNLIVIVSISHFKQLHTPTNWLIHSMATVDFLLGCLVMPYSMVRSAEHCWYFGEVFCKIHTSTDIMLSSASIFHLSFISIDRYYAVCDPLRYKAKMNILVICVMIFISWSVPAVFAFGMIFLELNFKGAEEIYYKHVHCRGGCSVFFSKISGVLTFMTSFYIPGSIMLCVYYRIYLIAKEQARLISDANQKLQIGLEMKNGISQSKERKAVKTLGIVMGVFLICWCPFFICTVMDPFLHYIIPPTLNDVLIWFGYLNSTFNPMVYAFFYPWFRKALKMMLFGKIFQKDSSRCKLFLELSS
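System: CHO-derived RD-HGA16 cells with stable Gα16 and human TAAR1. Times: 17-24 h plating, Fluo-8 75 min 37 °C, 30 min RT. Measured by: calcium-sensitive Fluo-8 signal, excitation 470-495, emission 515-575 nm. Read-out basis: % activation relative to PEA EC100 response. Control set: DMSO and PEA EC100. Repeats: no replicates (n 1).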
V1aR counter = counter-screen for oxytocin receptor agonists: human V1a receptor agonists. AID 2797. CHO-V1R cells, Fluo-8 calcium fluorescence, agonist mode; 0% DMSO, 100% 3 nM vasopressin. actives 0.25% (n = 320,000). P37288. activation, % at 3 µM;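 active = activation above the mean activation of all tested compounds plus 3 SD, per screening run, cut at about 20% in these data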;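 note: signal is peak over basal fluorescence ratio across a 100 second FLIPR read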
Target sequence (P37288 whole entry, looked up): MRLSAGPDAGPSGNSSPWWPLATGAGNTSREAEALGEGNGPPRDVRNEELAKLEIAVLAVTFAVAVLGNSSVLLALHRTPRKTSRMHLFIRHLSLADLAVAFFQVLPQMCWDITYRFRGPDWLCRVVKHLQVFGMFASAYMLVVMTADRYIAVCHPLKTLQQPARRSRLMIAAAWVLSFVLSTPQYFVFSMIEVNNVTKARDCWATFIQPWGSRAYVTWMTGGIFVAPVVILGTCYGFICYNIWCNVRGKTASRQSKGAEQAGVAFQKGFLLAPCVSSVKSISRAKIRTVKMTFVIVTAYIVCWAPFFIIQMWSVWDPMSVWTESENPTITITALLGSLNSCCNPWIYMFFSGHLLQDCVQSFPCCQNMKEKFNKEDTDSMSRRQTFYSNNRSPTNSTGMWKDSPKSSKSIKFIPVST
OXTR ag = agonists of human oxytocin receptor. P30559. CHO-OTR cells, Fluo-8 calcium fluorescence; normalized: DMSO 0%, oxytocin 100%. activation, % at 3 µM. actives 0.32% (n = 320,000);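 active = activation above the mean of all tested compounds plus 3 SD, cutoff set per screening run, cut at about 20% in these data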;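 note: peak over basal fluorescence ratio from a 100 s FLIPR kinetic read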
TAAR1 antag = human TAAR1 antagonism; Q96RJ0; CHO RD-HGA16 TAAR1, Fluo-8 calcium fluorescence, antagonist; inhibition, % at 3 µM; actives 1.5% (n = 360,000);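 active = inhibition above a per-plate cutoff, the mean inhibition of test compounds on that plate plus 3 SD, cut at about 49% in these data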
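Material: RD-HGA16 CHO cells with stable hTAAR1 and Gα16; Dosing: single nominal final test compound concentration of 3 µM; Schedule: seeding 17-24 h prior, 75-min 37 °C, 30-min RT dye loading; Detection: kinetic Fluo-8 calcium fluorescence measurement; Measure: % inhibition from peak post-agonist over basal fluorescence ratio; Benchmarks: vehicle and agonist controls.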
nonsel antag count = nonselective antagonism, TAAR1 counter-screen | shares compounds with TAAR1 antag | counterscreen cell line, calcium fluorescence, antagonist mode | inhibition, % at 3 µM | actives 77% (n = 2,400) | AID 651780; in the data active = inhibition above about 22%;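 note: CHO-Ga16 host cells stimulated with ATP at an EC80 level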
TAAR1 ant conf = human TAAR1 antagonism, confirmed; shares compounds with TAAR1 antag; TAAR1-expressing cells, fluorescence antagonist read-out; inhibition, % at 3 µM; actives 40% (n = 2,400); AID 651785; in the data active = inhibition above about 49%;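 note: CHO-Ga16 host cells challenged with agonist PEA near its EC80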
Ga16 ag counter = nonselective Ga16 agonist in TAAR1 antagonist counter-screen; activation, % at 3 µM; Ga16-expressing cells, calcium fluorescence, agonist counterscreen; actives 18% (n = 2,400); shares compounds with TAAR1 antag; in the data active = activation above about 12%
TAAR1 ag count = activates human TAAR1 in antagonist counter-screen | shares compounds with TAAR1 antag | hTAAR1 cell line, fluorescence activation, agonist mode | activation, % at 3 µM | actives 2% (n = 2,400) | AID 651955; in the data active = activation above about 37%;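 note: CHO cells stably expressing TAAR1 with calcium dye readout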
Of the large screens only hits and unclear results are named; the others gave an inactive call (follow-up assays come after a bar, where shown).

COc1ccc(Cl)cc1C(=O)NNC(=O)CCNC(C)=O	none
O=C(Cc1ccccc1)Nc1cccc(S(=O)(=O)N2CCCCCC2)c1	none
O=C(Nc1ccccc1C(=O)Nc1ccccc1C(=O)NCc1ccco1)c1ccco1	TAAR1 antag 69 | nonsel antag count 25 | TAAR1 ant conf 49 | Ga16 ag counter inactive | TAAR1 ag count inactive
Cc1cccc(COC[C@H](CC(C)C)N2CCN(C(=O)c3ccc(C(C)(C)C)cc3)CCC2=O)c1	TAAR1 antag 63 (no result: OXTR potentiator, V1aR counter, OXTR ag) | nonsel antag count 30 | TAAR1 ant conf 52 | Ga16 ag counter inactive | TAAR1 ag count inactive
O=C(O)C1CCCCC1C(=O)NCCc1ccncc1 (centres undefined)	none
Cc1c(C(=O)Nc2ccc(F)cc2)oc2ccc(S(=O)(=O)N3CCC4(CC3)OCCO4)cc12	TAAR1 antag 62 | nonsel antag count 40 | TAAR1 ant conf 50 | Ga16 ag counter 12 | TAAR1 ag count inactive
CCC(C)(C)NC(=O)C(c1ccccc1Cl)N(Cc1cccnc1)C(=O)CCC(=O)Nc1cc(C)on1 (centres undefined)	none
Cc1c(C(=O)NCc2c(F)cc(F)cc2F)oc2ccc(S(=O)(=O)N3CCOCC3)cc12	TAAR1 antag 68 | nonsel antag count 24 | TAAR1 ant conf inactive | Ga16 ag counter inactive | TAAR1 ag count inactive
O=C(c1c[nH]c2ccccc12)C(O)C(c1ccccc1)N1CCOCC1 (centres undefined)	none
O=C(COC(=O)c1cccc(N2C(=O)C3CC=CCC3C2=O)c1)c1ccccc1 (centres undefined)	TAAR1 antag 55 | nonsel antag count inactive | TAAR1 ant conf inactive | Ga16 ag counter inactive | TAAR1 ag count inactive
Cc1ccc(NC(=O)C(C)c2ccc(-c3ccccc3)c(F)c2)c(C)c1 (centres undefined)	TAAR1 antag 54 | nonsel antag count inactive | TAAR1 ant conf inactive | Ga16 ag counter inactive | TAAR1 ag count inactive
Cc1nc(N2CCN(C)CC2)c2sc(=S)n(-c3ccccc3)c2n1	none
Cc1cnc(C(=O)NC2CC(C)(C)Cc3c2cnn3-c2ccccc2)cn1 (centres undefined)	none
Cc1ccc(NC(=O)/C(C#N)=C/c2cn(CC(=O)NCc3ccco3)c3ccccc23)cc1C	none
O=C(NCc1ccccc1)C(c1ccc(F)cc1)N(Cc1cccs1)C(=O)c1cnccn1 (centres undefined)	TAAR1 antag 52.1 | nonsel antag count 31.4 | TAAR1 ant conf inactive | Ga16 ag counter inactive | TAAR1 ag count inactive
Cc1ccc(C2=NOC(C)(c3nnc(-c4cccc(Cl)c4)o3)C2)cc1 (centres undefined)	none
Cc1nc2ccccc2n1CCc1ccccc1	none
CCCCC(=O)Nc1cccc(-c2ccc3nncn3n2)c1	none
Cc1c(Cl)cnc(NC(=O)COC(=O)c2ccncc2)c1Cl	TAAR1 antag 101 | nonsel antag count inactive | TAAR1 ant conf inactive | Ga16 ag counter inactive | TAAR1 ag count inactive
O=C(NNC(=O)c1cccc2ccccc12)c1cccc(Cl)c1	none (no result: OXTR potentiator, V1aR counter, OXTR ag)
Cc1ccc(-n2c(C)cc(/C=N/NC(N)=S)c2C)cc1	TAAR1 antag 90 | nonsel antag count inactive | TAAR1 ant conf 91 | Ga16 ag counter inactive | TAAR1 ag count inactive
COC(=O)CCCC[C@@H]1O[C@H](CCc2ccccc2)CC2=C1C(=O)OC(C)(C)O2	TAAR1 antag 60.8 (no result: OXTR potentiator, V1aR counter, OXTR ag) | nonsel antag count 26.5 | TAAR1 ant conf 49.6 | Ga16 ag counter inactive | TAAR1 ag count inactive
CCO[C@@H]1OC(C(=O)NCc2ccccc2)=C[C@H](c2coc3ccccc3c2=O)[C@H]1CCCO	TAAR1 antag 50 | nonsel antag count inactive | TAAR1 ant conf inactive | Ga16 ag counter inactive | TAAR1 ag count inactive
COc1ccc(C2=NOC(Cn3nc(C(=O)NCC4CC4)cc3-c3ccccc3)C2)cc1 (centres undefined)	TAAR1 antag 72 | nonsel antag count 34 | TAAR1 ant conf 49 | Ga16 ag counter inactive | TAAR1 ag count inactive
O=S1(=O)CC(N2CCN(c3ccccn3)CC2)CN1Cc1ccccc1 (centres undefined)	none (no result: OXTR potentiator, V1aR counter, OXTR ag)
O=C(Nc1cccc(S(=O)(=O)N2CCCCCC2)c1)c1ccc(Cl)nc1	TAAR1 antag 54 | nonsel antag count 27 | TAAR1 ant conf inactive | Ga16 ag counter inactive | TAAR1 ag count inactive
Cn1nc(C(C)(C)C)c([N+](=O)[O-])c1C(=O)Nc1cccc2ccccc12	TAAR1 antag 56 | nonsel antag count 22 | TAAR1 ant conf inactive | Ga16 ag counter inactive | TAAR1 ag count inactive
O=C1c2ccccc2C(c2nnnn2Cc2ccccc2)N1CCc1ccc(O)cc1 (centres undefined)	TAAR1 antag 67 (no result: OXTR potentiator, V1aR counter, OXTR ag) | nonsel antag count 28 | TAAR1 ant conf 53 | Ga16 ag counter inactive | TAAR1 ag count inactive
CCOc1cc(NC(=S)NC)c(OCC)cc1NC(=O)c1cccs1	TAAR1 antag 54.1 | nonsel antag count inactive | TAAR1 ant conf inactive | Ga16 ag counter inactive | TAAR1 ag count inactive
O=c1c2ccccc2sn1-c1ccccc1F	none (no result: OXTR potentiator, V1aR counter, OXTR ag)
COc1ccc(C(=O)NC(=S)NNC(=O)c2ccc(NC(=O)C(C)C)cc2)cc1	none
O=C(NCCc1c[nH]c2ccccc12)c1ccc(F)cc1F	none
CCCCS(=O)(=O)N1CCCc2nc(CC)c(CC)cc21	none (no result: OXTR potentiator, V1aR counter, OXTR ag)
O=C1C(=Cc2cccs2)C(=O)c2ccccc21	TAAR1 antag 104 | nonsel antag count inactive | TAAR1 ant conf inactive | Ga16 ag counter inactive | TAAR1 ag count inactive
CC(C)(C)c1ccc(C(=O)N2CCCC2c2cccs2)cc1 (centres undefined)	none
COc1ccc(CCNC2CC(=O)N(CCc3ccccc3)C2=O)cc1OC (centres undefined)	none
Cc1ccc(-c2[nH]c3ccccc3c2C(C[N+](=O)[O-])c2ccco2)cc1 (centres undefined)	TAAR1 antag 63 | nonsel antag count inactive | TAAR1 ant conf inactive | Ga16 ag counter inactive | TAAR1 ag count inactive
Cc1cc(C)c(C)c(S(=O)(=O)N2CCC(C(=O)NCc3ccco3)CC2)c1C	none
N#CC(C#N)=C1C=CC=CN1/C(=C\c1ccccc1)C(=O)c1cccs1	none
COc1ccc(CCNC(C)=O)cc1	none
Cc1ccccc1Cn1cc(NC(=O)c2cc(-c3ccco3)on2)cn1	none
CN1CCN(C(=O)c2cnn3c(C(F)(F)F)cc(-c4cccs4)nc23)CC1	none
